Measurements of several laboratories.
USP51: Ubiquitin carboxyl-terminal hydrolase 51 (USP51, Homo sapiens, UniProt Q70EK9)
SLC6A3: Sodium-dependent dopamine transporter (SLC6A3, Homo sapiens, UniProt Q01959)
CA12: Carbonic anhydrase 12 (CA12, Homo sapiens, UniProt O43570)
DRD3: D(3) dopamine receptor (DRD3, Homo sapiens, UniProt P35462)

CC(=O)c1ccc(O)c(C(=O)O)c1  inhibition (USP51; enzyme activity; inhibitor; 5 µM): 29%
Fc1ccc(C(c2ccc(F)cc2)c2nnnn2CCCN2CCC(CCCc3ccccc3)CC2)cc1  inhibition (SLC6A3; transporter uptake; inhibitor; HEK293; 1 µM): 33.1%
O=c1c(-c2ccc(O)cc2)coc2cc(O)ccc12  inhibition (USP51; enzyme activity; inhibitor; 5 µM): 10%
O=C1NC(=S)C(=Cc2cn(-c3ccccc3)nc2-c2ccc(Br)cc2)S1  inhibition (CA12; enzyme activity; inhibitor; absorbance; 100 µM): 75%
OC[C@H]1NC[C@H](O)[C@@H](O)[C@@H]1O  inhibition (USP51; enzyme activity; inhibitor; 5 µM): 0%
Cc1ccccc1OCC(O)CN1CCN(CC(O)COc2ccccc2C)CC1 (centres unmarked)  inhibition (DRD3; enzyme activity; inhibitor; 10 µM): -12.1%
Fc1ccc(C(c2ccc(F)cc2)c2nnnn2CCCCN2CCC(Cc3ccccc3)CC2)cc1  inhibition (SLC6A3; transporter uptake; inhibitor; HEK293; 1 µM): 92.3%
CCOC(=O)C1CSc2[nH]c(=O)sc2C1c1cn(-c2ccccc2)nc1-c1ccc(Cl)cc1 (centres unmarked)  inhibition (CA12; enzyme activity; inhibitor; absorbance; 10 µM): 85.5%
O=C1C2CCCN2C(=O)N1CCCCN1CCN(c2cccc(C(F)(F)F)c2)CC1 (centres unmarked)  inhibition (DRD3; enzyme activity; inhibitor; 10 µM): 42.5%
CN1C(=O)/C(=C2/C(=O)Nc3ccccc32)c2ccccc21  inhibition (USP51; enzyme activity; inhibitor; 5 µM): 48%
N#CC1CSc2[nH]c(=O)sc2C1c1cn(-c2ccccc2)nc1-c1ccc(Br)cc1 (centres unmarked)  inhibition (CA12; enzyme activity; inhibitor; absorbance; 0.1 µM): 40.6%
COc1ccc(S(N)(=O)=O)cc1C(=O)NCCCN1CCN(c2ccccc2C)CC1  inhibition (DRD3; enzyme activity; inhibitor; 10 µM): 22.8%
c1ccc(CCC2CCN(CCCCn3nnnc3C(c3ccccc3)c3ccccc3)CC2)cc1  inhibition (SLC6A3; transporter uptake; inhibitor; HEK293; 1 µM): 80.3%
COc1cc(CNCCc2c[nH]c3ccccc23)cc(Cl)c1OCC(N)=O  inhibition (DRD3; enzyme activity; inhibitor; 10 µM): 39.6%
O=C(/C=C/C=C/c1ccc2c(c1)OCO2)N1CCCCC1  inhibition (USP51; enzyme activity; inhibitor; 5 µM): 31%
Cc1[nH]n(-c2ccc([N+](=O)[O-])cc2)c(=O)c1C=NCCN1CCN(C(=O)c2cccc(F)c2)CC1  inhibition (DRD3; enzyme activity; inhibitor; 10 µM): -24.9%
COc1cc2c(cc1OC)-c1cc3ccc(OC)c(OC)c3c[n+]1CC2  inhibition (USP51; enzyme activity; inhibitor; 5 µM): 51%
COc1ccc(S(N)(=O)=O)cc1C(=O)NCCCN1CCN(c2ccccc2OC)CC1  inhibition (DRD3; enzyme activity; inhibitor; 10 µM): 21.6%
O=C1C[C@@H](c2ccccc2)Oc2cc(O)cc(O)c21  inhibition (USP51; enzyme activity; inhibitor; 5 µM): 2%
CCOC(=O)C1CSc2[nH]c(=O)sc2C1c1cn(-c2ccccc2)nc1-c1ccccc1 (centres unmarked)  inhibition (CA12; enzyme activity; inhibitor; absorbance; 0.1 µM): 27.5%
COc1cc(C(C)=O)ccc1OCC(O)CN1CCN(c2cc(Cl)ccc2C)CC1 (centres unmarked)  inhibition (DRD3; enzyme activity; inhibitor; 10 µM): 35.9%
CCOC(=O)C1CSc2[nH]c(=O)sc2C1c1cn(-c2ccccc2)nc1-c1ccc(Br)cc1 (centres unmarked)  inhibition (CA12; enzyme activity; inhibitor; absorbance; 10 µM): 81%
O=C(c1ccc(Cl)cc1)N(Cc1ccccc1)C1CCCCC1  inhibition (SLC6A3; cell-free assay; 10 µM): 48.8%
Cc1cccc(N2CCN(CC(O)COc3ccc4ccccc4c3)CC2)c1C (centres unmarked)  inhibition (DRD3; enzyme activity; inhibitor; 10 µM): 52.9%
O=C(O)c1cc(O)c(O)c(O)c1  inhibition (USP51; enzyme activity; inhibitor; 5 µM): 99%
Clc1ccc(C(c2ccccc2)c2nnnn2CCCCN2CCC(CCCc3ccccc3)CC2)cc1 (centres unmarked)  inhibition (SLC6A3; transporter uptake; inhibitor; HEK293; 1 µM): 69%
CCOC(=O)C1CSc2[nH]c(=O)sc2C1c1cn(-c2ccccc2)nc1-c1ccc(C)cc1 (centres unmarked)  inhibition (CA12; enzyme activity; inhibitor; absorbance; 0.1 µM): 28%
Clc1ccc(CC2CCN(CCCCn3nnnc3C(c3ccccc3)c3ccccc3)CC2)cc1Cl  inhibition (SLC6A3; transporter uptake; inhibitor; HEK293; 1 µM): 67.7%
Cc1ccc(-c2nn(-c3ccccc3)cc2C2c3sc(=O)[nH]c3SC3C(=O)N(c4ccccc4)C(=O)C32)cc1 (centres unmarked)  inhibition (CA12; enzyme activity; inhibitor; absorbance; 1 µM): 56.2%
